pIC50, pKi: −log10 of the molar value.
Columns and labels:
[1] = molecular target: T1, Delta-type opioid receptor (Rattus norvegicus, UniProt P33533); assay: In vitro binding affinity to Opioid receptor delta 1 in rat brain membranes by [3H]DADLE (Tyr-D-Ala-Gly-Phe-D-Leu) displacement.; assay type: cell membranes
Method in brief: (§1)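 [3H]DADLE (2 nM) was bound to daily-prepared rat brain membranes for 2 h at 25 °C in 50 mM Tris-HCl pH 7.4 with 100 mM choline chloride, 3 mM MnCl2, DAMGO to block mu sites, and protease inhibitor cocktail. Nonspecific binding was defined with 20 µM levallorphan. Ten drug concentrations were run twice. Ki from IC50 by Cheng–Prusoff.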

[2] = molecular target: T2, Kappa-type opioid receptor (Cavia porcellus, UniProt P41144); assay: In vitro radioligand binding assay, for inhibition of [3H]U-69593 binding to Opioid receptor kappa 1, in guinea pig brain membranes, at highest concentration of 8000 nM tested; assay type: cell membranes
Method in brief: (§2)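 Guinea pig brain membranes were homogenised in ice-cold 10 mM Tris-HCl pH 7.0, centrifuged twice at 30000g, and resuspended in 50 mM Tris-HCl pH 7.4. [3H]U69,593 (2 nM) was incubated 2 h at 25 °C with protease inhibitor cocktail and 1 µg/mL captopril. Nonspecific binding was defined with 1 µM U69,593. Ten drug concentrations were run twice. Ki = IC50/(1+[L]/Kd).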

Mu-type opioid receptor [3] = molecular target: T3, Mu-type opioid receptor (Rattus norvegicus, UniProt P33535); assay: In vitro radioligand binding assay, for inhibition of [3H]DAMGO (Tyr-D-Ala-Gly-(Me)-Phe-Gly-ol) binding to Opioid receptor mu 1 in rat brain membranes at highest concentration of 6800 nM tested; assay type: cell membranes
Method in brief: (§3)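 Rat brain membranes prepared daily: homogenised in ice-cold 10 mM Tris-HCl pH 7.0, centrifuged twice at 30000g for 10 min, resuspended in 50 mM Tris-HCl pH 7.4. Incubation 2 h at 25 °C in 50 mM Tris-HCl pH 7.4 with protease inhibitor cocktail. Nonspecific binding was defined with 20 µM levallorphan. Ten drug concentrations were run twice. Ki = IC50/(1+[L]/Kd).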

[4] = Ki ratio of mu to delta receptor
[5] = molecular target: T1, Delta-type opioid receptor; assay: In vitro radioligand binding assay, for inhibition of [3H]DADLE (Tyr-D-Ala-Gly-Phe-D-Leu) binding to Opioid receptor delta 1, in rat brain membranes at highest concentration of 1700 nM tested; assay type: cell membranes; method in brief: as §1
[6] = molecular target: T2, Kappa-type opioid receptor; assay: In vitro radioligand binding assay, for inhibition of [3H]U-69593 binding to Opioid receptor kappa 1, in guinea pig brain membranes, at highest concentration of 7000 nM tested; assay type: cell membranes; method in brief: as §2
Mu-type opioid receptor [7] = molecular target: T3, Mu-type opioid receptor; assay: In vitro radioligand binding assay, for inhibition of [3H]DAMGO (Tyr-D-Ala-Gly-(Me)-Phe-Gly-ol) binding to Opioid receptor mu 1 in rat brain membranes at highest concentration of 5600 nM tested; assay type: cell membranes; method in brief: as §3
[8] = molecular target: T2, Kappa-type opioid receptor; assay: In vitro radioligand binding assay, for inhibition of [3H]U-69593 binding to Opioid receptor kappa 1, in guinea pig brain membranes.; assay type: cell membranes; method in brief: as §2
Mu-type opioid receptor [9] = molecular target: T3, Mu-type opioid receptor; assay: In vitro radioligand binding assay, for inhibition of [3H]DAMGO (Tyr-D-Ala-Gly-(Me)-Phe-Gly-ol) binding to Opioid receptor mu 1 in rat brain membranes.; assay type: cell membranes; method in brief: as §3
Mu-type opioid receptor [10] = molecular target: T3, Mu-type opioid receptor; assay: In vitro radioligand binding assay, for inhibition of [3H]DAMGO (Tyr-D-Ala-Gly-(Me)-Phe-Gly-ol) binding to Opioid receptor mu 1 in rat brain membranes at highest concentration of 6300 nM tested; assay type: cell membranes; method in brief: as §3
[11] = molecular target: Delta-type opioid receptor (Mus musculus, UniProt P32300); assay: Agonist activity using electrically induced smooth muscle contraction of mouse vas deferens.; assay type: functional
Mu-type opioid receptor [12] = molecular target: Mu-type opioid receptor (Cavia porcellus, UniProt P97266); assay: Agonist activity using strips of guinea pig ileum longitudinal muscle myenteric plexus.; assay type: functional, tissue-based
Method in brief: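 Longitudinal muscle–myenteric plexus strips from male Hartley guinea pigs (250–500 g) at 1 g tension in Krebs bicarbonate, 37 °C, 95% O2/5% CO2. Transmural stimulation at 0.1 Hz, 0.4 ms pulses, supramaximal voltage. Cumulative agonist doses; % inhibition of contraction height. IC50 by nonlinear least squares.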

[13] = IC50 ratio of mu to delta receptor
Mu-type opioid receptor [14] = molecular target: T3, Mu-type opioid receptor; assay: In vitro radioligand binding assay, for inhibition of [3H]-DAMGO (Tyr-D-Ala-Gly-(Me)-Phe-Gly-ol) binding to Opioid receptor mu 1 in rat brain membranes at highest concentration of 6600 nM tested; assay type: cell membranes; method in brief: as §3

Chain of Mu-type opioid receptor (Cavia porcellus, UniProt P97266) (P97266 whole entry): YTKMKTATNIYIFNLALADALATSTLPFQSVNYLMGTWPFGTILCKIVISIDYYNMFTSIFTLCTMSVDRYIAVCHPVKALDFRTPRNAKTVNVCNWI
T2 sequence (P41144 whole entry): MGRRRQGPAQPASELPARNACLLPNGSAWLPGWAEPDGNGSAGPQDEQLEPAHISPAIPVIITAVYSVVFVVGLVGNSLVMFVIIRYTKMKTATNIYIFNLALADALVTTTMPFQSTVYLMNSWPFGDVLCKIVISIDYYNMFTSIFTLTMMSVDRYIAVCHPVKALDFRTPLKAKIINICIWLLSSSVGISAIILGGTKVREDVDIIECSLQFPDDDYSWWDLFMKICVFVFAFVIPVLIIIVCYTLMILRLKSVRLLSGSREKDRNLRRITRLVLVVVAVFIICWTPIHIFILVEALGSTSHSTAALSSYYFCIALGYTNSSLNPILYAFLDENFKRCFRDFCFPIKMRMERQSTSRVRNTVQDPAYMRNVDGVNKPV
T1 sequence (P33533 whole entry): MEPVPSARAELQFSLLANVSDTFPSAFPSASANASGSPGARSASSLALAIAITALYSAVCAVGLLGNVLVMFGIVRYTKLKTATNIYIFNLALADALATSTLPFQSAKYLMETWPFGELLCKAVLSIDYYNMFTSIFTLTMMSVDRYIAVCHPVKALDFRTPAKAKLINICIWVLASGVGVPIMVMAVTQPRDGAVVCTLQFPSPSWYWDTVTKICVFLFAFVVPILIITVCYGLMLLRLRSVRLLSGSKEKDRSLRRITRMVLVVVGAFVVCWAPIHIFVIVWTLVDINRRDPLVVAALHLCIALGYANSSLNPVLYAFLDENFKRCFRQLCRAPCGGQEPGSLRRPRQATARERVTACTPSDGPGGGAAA
Chain of Delta-type opioid receptor (Mus musculus, UniProt P32300) (P32300 whole entry): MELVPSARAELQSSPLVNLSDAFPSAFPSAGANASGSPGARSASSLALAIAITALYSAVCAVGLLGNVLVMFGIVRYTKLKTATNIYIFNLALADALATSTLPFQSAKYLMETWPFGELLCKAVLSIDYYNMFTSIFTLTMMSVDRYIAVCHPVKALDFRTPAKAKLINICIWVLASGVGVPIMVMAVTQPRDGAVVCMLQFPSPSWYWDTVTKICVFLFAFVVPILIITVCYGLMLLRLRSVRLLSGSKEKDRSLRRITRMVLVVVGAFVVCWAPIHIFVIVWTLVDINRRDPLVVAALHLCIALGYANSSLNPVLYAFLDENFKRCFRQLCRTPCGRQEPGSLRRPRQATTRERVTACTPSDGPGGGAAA
T3 sequence (P33535 whole entry): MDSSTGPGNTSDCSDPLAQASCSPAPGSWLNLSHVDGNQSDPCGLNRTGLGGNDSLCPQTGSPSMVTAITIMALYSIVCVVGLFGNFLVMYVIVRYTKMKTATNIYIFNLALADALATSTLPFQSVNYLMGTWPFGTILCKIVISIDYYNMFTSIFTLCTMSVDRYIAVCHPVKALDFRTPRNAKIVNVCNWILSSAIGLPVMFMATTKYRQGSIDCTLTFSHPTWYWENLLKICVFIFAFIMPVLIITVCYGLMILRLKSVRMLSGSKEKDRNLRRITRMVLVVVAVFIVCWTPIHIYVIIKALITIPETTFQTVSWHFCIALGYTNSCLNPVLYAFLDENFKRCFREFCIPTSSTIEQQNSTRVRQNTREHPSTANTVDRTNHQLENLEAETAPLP

Row | Structure (SMILES) | pKi [1] | pKi [2] | pKi (Mu-type opioid receptor [3]) | Ki ratio [4] | further results
1 | CCN(CC)C(=O)c1ccc(C(c2cccc(OC)c2)N(C)CCN(C)C)cc1 (stereo not drawn) | 6.61 | 5.00 | 5.00 | > 20 | –
2 | CCN(CC)C(=O)c1ccc(C(c2ccccc2)N2CCCCC2)cc1 (stereo not drawn) | – | – | 5.00 | > 4 | pKi [5]: 5.52; pKi [6]: 5.00
3 | CCN(CC)C(=O)c1ccc(C(c2ccccc2)N2CCN(C)CC2)cc1 (stereo not drawn) | 7.36 | – | – | > 130 | pKi [6]: 5.00; pKi (Mu-type opioid receptor [7]): 5.00
4 | C=CCN1C[C@H](C)N([C@H](c2ccc(C(=O)N(CC)CC)cc2)c2cccc(OC)c2)C[C@H]1C [SNC-80] | – | – | – | – | pKi [8]: 4.93; pKi (Mu-type opioid receptor [9]): 5.40
5 | CCN(CC)C(=O)c1ccc(C(c2cccc(OC)c2)C2CCNCC2)cc1 (stereo not drawn) | 7.70 | 5.00 | – | > 300 | pKi (Mu-type opioid receptor [10]): 5.00
6 | CCN(CC)C(=O)c1ccc(C(c2ccccc2)N2CCOCC2)cc1 (stereo not drawn) | – | – | 5.00 | > 4 | pKi [5]: 5.52; pKi [6]: 5.00
7 | CCCN1CCN(C(c2ccccc2)c2ccc(C(=O)N(CC)CC)cc2)CC1 (stereo not drawn) | 7.35 | – | 5.00 | > 150 | pKi [6]: 5.00
8 | CCN(CC)C(=O)c1ccc(C(=C2CCN(Cc3ccccc3)CC2)c2cccc(OC)c2)cc1 | 7.92 | – | – | > 500 | pKi [8]: 5.12; pKi (Mu-type opioid receptor [10]): 5.00
9 | C=CCN1CCC(C(c2ccc(C(=O)N(CC)CC)cc2)c2cccc(OC)c2)CC1 (stereo not drawn) | 7.57 | 5.00 | – | > 200 | pKi (Mu-type opioid receptor [10]): 5.00
10 | C=CCN1CCN(C(c2ccc(C(=O)N(CC)CC)cc2)c2cccc(OC)c2)CC1 (stereo not drawn) | 7.57 | – | – | > 230 | pIC50 [11]: 7.48; pKi [8]: 5.00; pIC50 (Mu-type opioid receptor [12]): 4.69; pKi (Mu-type opioid receptor [9]): 5.00; Ratio [13]: 610
11 | CCN(CC)C(=O)c1ccc(C(c2ccccc2)N2CCN(Cc3ccccc3)CC2)cc1 (stereo not drawn) | 8.83 | – | 5.00 | > 4500 | pIC50 [11]: 7.59; pKi [6]: 5.70; pIC50 (Mu-type opioid receptor [12]): 5.01; Ratio [13]: 382
12 | CCN(CC)C(=O)c1ccc(C(c2cccc(OC)c2)C2CCN(C)CC2)cc1 (stereo not drawn) | 6.48 | 5.00 | – | > 15 | pKi (Mu-type opioid receptor [10]): 5.00
13 | CCN(CC)C(=O)c1ccc(C(c2ccccc2)N2CCNCC2)cc1 (stereo not drawn) | 8.31 | – | 5.00 | > 1400 | –
14 | C=CCN1CCN(C(c2ccccc2)c2ccc(C(=O)N(CC)CC)cc2)CC1 (stereo not drawn) | 7.98 | – | – | > 600 | pKi (Mu-type opioid receptor [14]): 5.00
15 | CCN(CC)C(=O)c1ccc(C(=C2CCNCC2)c2cccc(OC)c2)cc1 | 8.30 | 5.00 | – | > 1200 | pIC50 [11]: 6.90; pIC50 (Mu-type opioid receptor [12]): 4.56; pKi (Mu-type opioid receptor [10]): 5.00; Ratio [13]: 220
16 | C=CCN1C[C@H](C)N([C@@H](c2ccccc2)c2ccc(C(=O)N(CC)CC)cc2)C[C@H]1C | 9.30 | – | – | > 3600 | pKi [8]: 5.52; pKi (Mu-type opioid receptor [9]): 5.52; Ratio [13]: 813
17 | CCN(CC)C(=O)c1ccc(C(OCCN(C)C)c2cccc(OC)c2)cc1 (stereo not drawn) | 6.59 | 5.00 | 5.00 | > 20 | –
18 | CCN(CC)C(=O)c1ccc(C(NCCN(C)C)c2cccc(OC)c2)cc1 (stereo not drawn) | 6.21 | 5.00 | 5.00 | > 10 | –

Reference: ChEMBL document CHEMBL1132188, “Probes for narcotic receptor mediated phenomena. 26. Synthesis and biological evaluation of diarylmethylpiperazines and diarylmethylpiperidines as novel, nonpeptidic delta opioid receptor ligands” (J Med Chem, 1999)
